System: SE-expressing peptides and tetrameric proteins
Assay: SPR binding of CRT variants
Details: citrullinated CRT compared to non-citrullinated CRT
Outline: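 Native, PAD-citrullinated or Arg→Ala mouse CRT was immobilised at 3000 RU. Analytes were 15mer SE-positive or SE-negative control peptides at 330 μM, and HLA-DR tetramers (SE-positive or SE-negative) at 250 nM.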

B1: Cit-CRT: recombinant mouse CRT citrullinated in vitro with PAD from rabbit skeleton muscle (protein, UniProt P14211 18-416, looked up)
Calreticulin: DPAIYFKEQFLDGDAWTNRWVESKHKSDFGKFVLSSGKFYGDLEKDKGLQTSQDARFYALSAKFEPFSNKGQTLVVQFTVKHEQNIDCGGGYVKLFPSGLDQKDMHGDSEYNIMFGPDICGPGTKKVHVIFNYKGKNVLINKDIRCKDDEFTHLYTLIVRPDNTYEVKIDNSQVESGSLEDDWDFLPPKKIKDPDAAKPEDWDERAKIDDPTDSKPEDWDKPEHIPDPDAKKPEDWDEEMDGEWEPPVIQNPEYKGEWKPRQIDNPDYKGTWIHPEIDNPEYSPDANIYAYDSFAVLGLDLWQVKSGTIFDNFLITNDEAYAEEFGNETWGVTKAAEKQMKDKQDEEQRLKEEEEDKKRKEEEEAEDKEDDDDRDEDEDEEDEKEEDEEESPGQAKDEL
modifications: citrullinated
  interaction with the SE ligand (in words): higher affinity for the SE ligand

— publication PMC3582785 (Arthritis and rheumatism, 2013)
